≈ marks a conversion by molar mass, not a printed value.
Columns and labels:
Pseudomonas aeruginosa [1] = assay: Antibacterial activity against Pseudomonas aeruginosa PAO1 K767 after 18 to 24 hrs; assay type: functional
Summary of the method: (§1)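 Broth MIC per CLSI guidelines in cation-adjusted Mueller Hinton broth. Compounds were dissolved and serially diluted in DMSO (carbapenems in water) before addition to plates. Incubation was at 37 °C for 18−24 h. MIC is the lowest concentration preventing visible growth. MIC50/MIC90 are the concentrations inhibiting 50% or 90% of isolates tested.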

Pseudomonas aeruginosa [2] = assay: Antibacterial activity against mexAB-oprM deficient Pseudomonas aeruginosa K1119 after 18 to 24 hrs; assay type: functional; summary of the method: as §1
[3] = Solubility of the compound at pH 6.8 by high throughput screening assay; assay type: physicochemical; settings: buffer
[4] = target: T1, UDP-3-O-acyl-N-acetylglucosamine deacetylase (Pseudomonas aeruginosa (strain ATCC 15692 / PAO1 / 1C / PRS 101 / LMG12228), UniProt P47205); assay: Inhibition of Pseudomonas aeruginosa LpxC using UDP-3-O-(R-hydroxydecanoyl)-N-acetylglucosamine as substrate preincubated for 30 mins followed by substrate addition measured after 20 mins by LC-MS/MS analysis
T1 sequence (P47205 whole entry): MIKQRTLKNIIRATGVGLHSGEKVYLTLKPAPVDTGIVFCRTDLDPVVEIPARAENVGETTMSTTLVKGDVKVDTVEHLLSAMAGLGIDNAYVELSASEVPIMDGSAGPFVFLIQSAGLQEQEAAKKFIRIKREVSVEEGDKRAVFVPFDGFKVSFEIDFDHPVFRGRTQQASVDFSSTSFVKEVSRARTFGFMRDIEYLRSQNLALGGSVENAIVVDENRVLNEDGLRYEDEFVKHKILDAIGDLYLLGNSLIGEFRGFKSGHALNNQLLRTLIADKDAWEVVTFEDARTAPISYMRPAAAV

Pseudomonas aeruginosa [5] = assay: Antibacterial activity against hypersusceptible Pseudomonas aeruginosa Z61 after 18 to 24 hrs; assay type: functional; summary of the method: as §1
[6] = Cytotoxicity against human K562 cells assessed as reduction in cell viability after 72 hrs by WST1 assay; assay type: cell-based
Summary of the method: (§2)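 Cells were grown and assayed in medium with 10% heat-inactivated FBS and exposed to compound for 72 h. Metabolic activity was read as WST-1 cleavage to formazan at A450, with puromycin as positive control. CC50 (50% reduction in viability) was calculated from dose-response curves.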

Pseudomonas aeruginosa [7] = assay: Antibacterial activity against Pseudomonas aeruginosa clinical isolate after 18 to 24 hrs; assay type: functional
[8] = system: Stenotrophomonas maltophilia; assay: Antibacterial activity against Stenotrophomonas maltophilia NB55011 after 18 to 24 hrs; assay type: functional; summary of the method: as §1
Burkholderia cepacia = assay: Antibacterial activity against Burkholderia cepacia NB49016 after 18 to 24 hrs; assay type: functional; summary of the method: as §1
Proteus mirabilis = assay: Antibacterial activity against Proteus mirabilis NB32022 after 18 to 24 hrs; assay type: functional; summary of the method: as §1
Klebsiella oxytoca = assay: Antibacterial activity against Klebsiella oxytoca NB30007 after 18 to 24 hrs; assay type: functional; summary of the method: as §1
Acinetobacter baumannii = assay: Antibacterial activity against Acinetobacter baumannii NB48015 after 18 to 24 hrs; assay type: functional; summary of the method: as §1
Klebsiella aerogenes = assay: Antibacterial activity against Enterobacter aerogenes NB24004 after 18 to 24 hrs; assay type: functional; summary of the method: as §1
Alcaligenes = assay: Antibacterial activity against Alcaligenes xylosus NB56002 after 18 to 24 hrs; assay type: functional; summary of the method: as §1
[9] = Cytotoxicity against human HepG2 cells assessed as reduction in cell viability after 72 hrs by WST1 assay; assay type: cell-based; summary of the method: as §2
[10] = Protein binding in mouse plasma; assay type: ADME, cell-free; settings: read-out: PPB (converted)
[11] = Protein binding in rat plasma; assay type: ADME, cell-free; settings: read-out: PPB (converted)
[12] = Protein binding in human plasma; assay type: ADME, cell-free; settings: read-out: PPB (converted)

Compound | MIC (Pseudomonas aeruginosa [1]) | MIC (Pseudomonas aeruginosa [2]) | IC50 [4] | MIC (Pseudomonas aeruginosa [5]) | MIC50 (Pseudomonas aeruginosa [7]) | MIC90 (Pseudomonas aeruginosa [7]) | further results
C[C@@H](NCC(=O)N1CCNC(=O)C1)[C@H](NC(=O)c1ccc(C#Cc2ccccc2)cc1)C(=O)NO | 32 µg/mL (≈ 67 µM) | 0.5 µg/mL (≈ 1.05 µM) | 4.19 nM | 4 µg/mL (≈ 8.38 µM) | – | – | solubility [3]: 0.392 µM; CC50 at 72 h [6]: > 100000 nM
C[C@@H](N)[C@H](NC(=O)COc1ccc(N2CCCC2=O)cc1)C(=O)NO | > 128 µg/mL | > 128 µg/mL | 342 nM | > 128 µg/mL | – | – | –
C[C@@H](N)[C@H](NC(=O)[C@H]1CC[C@H](C(C)(C)C)CC1)C(=O)NO | 128 µg/mL (≈ 428 µM) | 16 µg/mL (≈ 53.4 µM) | 117 nM | 32 µg/mL (≈ 107 µM) | – | – | –
C[C@@H](O)[C@H]1C(=O)N2C(C(=O)O)=C(SCCNC=N)C[C@H]12 [IMIPENEM ANHYDROUS] | – | – | – | – | 2 µg/mL (≈ 6.68 µM) | 16 µg/mL (≈ 53.4 µM) | –
O=C(O)c1cn(C2CC2)c2cc(N3CCNCC3)c(F)cc2c1=O [CIPROFLOXACIN] | – | – | – | – | – | – | MIC [8]: 0.5 µg/mL (≈ 1.51 µM); MIC (Burkholderia cepacia): 0.5 µg/mL (≈ 1.51 µM); MIC (Proteus mirabilis): ≤ 0.03 µg/mL; MIC (Klebsiella oxytoca): ≤ 0.03 µg/mL; MIC (Acinetobacter baumannii): 0.5 µg/mL (≈ 1.51 µM); MIC (Klebsiella aerogenes): > 16 µg/mL; MIC (Alcaligenes): 2 µg/mL (≈ 6.04 µM)
CCCCc1ccc(C(=O)N[C@H](C(=O)NO)[C@@H](C)N)cc1 | 8 µg/mL (≈ 27.3 µM) | 0.5 µg/mL (≈ 1.7 µM) | 37.5 nM | 1 µg/mL (≈ 3.41 µM) | – | – | CC50 at 72 h [9]: 125000 nM; solubility ([3]; read-out: solubility): > 293 µg/mL; CC50 at 72 h [6]: 42300 nM
CCc1ccc(-c2ccc(C(=O)N[C@H](C(=O)NO)[C@@H](C)N)cc2)cc1 | 2 µg/mL (≈ 5.86 µM) | 0.06 µg/mL (≈ 0.176 µM) | 1.46 nM | 0.25 µg/mL (≈ 0.732 µM) | – | – | CC50 at 72 h [9]: 12800 nM; solubility ([3]; read-out: solubility): 4 µg/mL; CC50 at 72 h [6]: 7370 nM
CC#CCOc1ccc(C(=O)N[C@H](C(=O)NO)[C@H](N)C(C)C)cc1 | > 128 µg/mL | 16 µg/mL (≈ 48 µM) | 900 nM | 32 µg/mL (≈ 96 µM) | – | – | –
CC#CCOc1ccc(C(=O)N[C@H](C(=O)NO)[C@@H](C)N)cc1 | 2 µg/mL (≈ 6.55 µM) | 0.25 µg/mL (≈ 0.819 µM) | 19.7 nM | 0.5 µg/mL (≈ 1.64 µM) | – | – | CC50 at 72 h [9]: > 419000 nM; solubility ([3]; read-out: solubility): 295 µg/mL; CC50 at 72 h [6]: > 419000 nM
C[C@@H](N)[C@H](NC(=O)c1ccc(C#Cc2ccccc2)cc1)C(=O)NO | 1 µg/mL (≈ 2.96 µM) | 0.25 µg/mL (≈ 0.741 µM) | 3.56 nM | 0.25 µg/mL (≈ 0.741 µM) | – | – | fraction unbound [10]: 0.086; fraction unbound [11]: 0.072; fraction unbound [12]: 0.081; CC50 at 72 h [6]: 29500 nM
CC#CCOc1ccc(C(=O)N[C@H](C(=O)NO)[C@H](C)N)cc1 | 1 µg/mL (≈ 3.28 µM) | 0.5 µg/mL (≈ 1.64 µM) | 16.4 nM | 1 µg/mL (≈ 3.28 µM) | – | – | –
CCc1ccc(-c2ccc(C(=O)N[C@H](C(=O)NO)[C@@H](C)NCC(=O)O)cc2)cc1 | 128 µg/mL (≈ 320 µM) | 1 µg/mL (≈ 2.5 µM) | 1 nM | 32 µg/mL (≈ 80.1 µM) | – | – | –
CC[C@H]1OC(=O)[C@H](C)[C@@H](O[C@H]2C[C@@](C)(OC)[C@@H](O)[C@H](C)O2)[C@H](C)[C@@H](O[C@@H]2O[C@H](C)C[C@H](N(C)C)[C@H]2O)[C@](C)(O)C[C@@H](C)CN(C)[C@H](C)[C@@H](O)[C@]1(C)O [AZITHROMYCIN] | – | – | – | – | 16 µg/mL (≈ 21.4 µM) | > 128 µg/mL | –
CC#CCOc1ccc(C(=O)NC(C(=O)NO)C(C)(C)N)cc1 (racemic) | 2 µg/mL (≈ 6.26 µM) | 0.25 µg/mL (≈ 0.783 µM) | – | 0.25 µg/mL (≈ 0.783 µM) | – | – | –
CCc1ccc(-c2ccc(C(=O)N[C@H](C(=O)NO)[C@@H](C)NCC(=O)N3CCNC(=O)C3)cc2)cc1 | 16 µg/mL (≈ 33.2 µM) | 0.125 µg/mL (≈ 0.26 µM) | – | 1 µg/mL (≈ 2.08 µM) | – | – | –
C[C@@H](O)[C@H]1C(=O)N2C(C(=O)O)=C(S[C@@H]3CN[C@H](CNS(N)(=O)=O)C3)[C@H](C)[C@H]12 [DORIPENEM] | – | – | – | – | 1 µg/mL (≈ 2.38 µM) | 32 µg/mL (≈ 76.1 µM) | –
NC[C@H]1O[C@H](O[C@H]2[C@H](O)[C@@H](O[C@H]3O[C@H](CO)[C@@H](O)[C@H](N)[C@H]3O)[C@H](N)C[C@@H]2N)[C@H](N)C[C@@H]1O [TOBRAMYCIN] | – | – | – | – | 2 µg/mL (≈ 4.28 µM) | > 128 µg/mL | –
NCC[C@H](O)C(=O)N[C@@H]1C[C@H](N)[C@@H](O[C@H]2O[C@H](CN)[C@@H](O)[C@H](O)[C@H]2O)[C@H](O)[C@H]1O[C@H]1O[C@H](CO)[C@@H](O)[C@H](N)[C@H]1O [AMIKACIN] | – | – | – | – | 16 µg/mL (≈ 27.3 µM) | > 128 µg/mL | –
CC#CCOc1ccc(C(=O)N[C@@H](C(=O)NO)C(C)(C)N)cc1 | 16 µg/mL (≈ 50.1 µM) | 2 µg/mL (≈ 6.26 µM) | – | 4 µg/mL (≈ 12.5 µM) | – | – | –
C[C@@H](O)[C@H]1C(=O)N2C(C(=O)O)=C(S[C@@H]3CN[C@H](C(=O)N(C)C)C3)[C@H](C)[C@H]12 [MEROPENEM] | – | – | – | – | 2 µg/mL (≈ 5.22 µM) | 32 µg/mL (≈ 83.4 µM) | –
COLISTIN | – | – | – | – | 0.5 µg/mL | 2 µg/mL | –
C[C@@H](N)[C@H](NC(=O)c1ccc(OC(C)(C)C)cc1)C(=O)NO | 32 µg/mL (≈ 103 µM) | 1 µg/mL (≈ 3.23 µM) | 268 nM | 4 µg/mL (≈ 12.9 µM) | – | – | –
CC1(C)S[C@@H]2[C@H](NC(=O)[C@H](C(=O)O)c3ccsc3)C(=O)N2[C@H]1C(=O)O [TICARCILLIN] | – | – | – | – | 128 µg/mL (≈ 333 µM) | > 128 µg/mL | –
CCN1CCN(C(=O)N[C@@H](C(=O)N[C@@H]2C(=O)N3[C@@H]2SC(C)(C)[C@@H]3C(=O)O)c2ccccc2)C(=O)C1=O [PIPERACILLIN] | – | – | – | – | 32 µg/mL (≈ 61.8 µM) | > 128 µg/mL | –
CC(C)(O/N=C(\C(=O)N[C@@H]1C(=O)N2C(C(=O)[O-])=C(C[n+]3ccccc3)CS[C@H]12)c1csc(N)n1)C(=O)O [CEFTAZIDIME] | – | – | – | – | 4 µg/mL (≈ 7.32 µM) | > 128 µg/mL | –
CC#CCOc1ccc(C(=O)N[C@H](C(=O)NO)[C@H](N)C2CC2)cc1 | 32 µg/mL (≈ 96.6 µM) | 2 µg/mL (≈ 6.04 µM) | 362 nM | 4 µg/mL (≈ 12.1 µM) | – | – | –
CC#CCOc1ccc(C(=O)N[C@H](C(=O)NO)[C@@H](N)C(F)(F)F)cc1 | 16 µg/mL (≈ 44.5 µM) | 0.25 µg/mL (≈ 0.696 µM) | 39 nM | 1 µg/mL (≈ 2.78 µM) | – | – | –
C[C@@H](N)[C@H](NC(=O)c1ccc(N2CCOCC2)cc1)C(=O)NO | > 128 µg/mL | 16 µg/mL (≈ 49.6 µM) | 1640 nM | 32 µg/mL (≈ 99.3 µM) | – | – | –

From ChEMBL document CHEMBL4028845, “Design, Synthesis, and Properties of a Potent Inhibitor of Pseudomonas aeruginosa Deacetylase LpxC” (J Med Chem, 2017)
